Measured values: ChEMBL document CHEMBL1177638, “Synthesis of pyrrolo[3,2-h]quinolinones with good photochemotherapeutic activity and no DNA damage” (Bioorg Med Chem, 2010)
Active and inactive are the calls of the source. The rule behind the calls is not given here.

Columns and labels:
Jurkat [1] = assay: Phototoxicity against human Jurkat cells irradiated with 2.5 J/cm'2 after 72 hrs by MTT assay; type: functional, cell-based; conditions: light or radiation study
In short: (§1)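 Cells were seeded at 8 × 10³ and preincubated 18 h at 37 °C, 5% CO₂. Jurkat and K-562 grew in RPMI-1640, MCF-7 and NCTC-2544 in DMEM, and LoVo in Ham's F12, all with 10% FBS plus penicillin and streptomycin. Compounds in DMSO were diluted in HBSS, pH 7.2 (range 20–0.31; DMSO ≤1%) and applied 30 min at 37 °C. Wells were then UV-A irradiated (365 nm; 2.5 or 3.75 J/cm²), medium was replaced, and MTT was read after 72 h.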

Jurkat [2] = assay: Phototoxicity against human Jurkat cells irradiated with 3.75 J/cm'2 after 72 hrs by MTT assay; type: functional, cell-based; conditions: light or radiation study; in short: as §1
MCF7 [3] = assay: Phototoxicity against human MCF7 cells irradiated with 2.5 J/cm'2 after 72 hrs by MTT assay; type: functional, cell-based; conditions: MCF7, light or radiation study; in short: as §1
K562 [4] = assay: Phototoxicity against human K562 cells irradiated with 2.5 J/cm'2 after 72 hrs by MTT assay; type: functional, cell-based; conditions: K562, light or radiation study; in short: as §1
LoVo [5] = assay: Phototoxicity against human LoVo cells irradiated with 2.5 J/cm'2 after 72 hrs by MTT assay; type: functional, cell-based; conditions: light or radiation study; in short: as §1
[6] = Phototoxicity against human sNCTC-2544 cells irradiated with 2.5 J/cm'2 after 72 hrs by MTT assay; type: functional, cell-based; conditions: NCTC-2544, light or radiation study; in short: as §1
K562 [7] = assay: Phototoxicity against human K562 cells irradiated with 3.75 J/cm'2 after 72 hrs by MTT assay; type: functional, cell-based; conditions: K562, light or radiation study; in short: as §1
[8] = Phototoxicity against human sNCTC-2544 cells irradiated with 3.75 J/cm'2 after 72 hrs by MTT assay; type: functional, cell-based; conditions: NCTC-2544, light or radiation study; in short: as §1
MCF7 [9] = assay: Phototoxicity against human MCF7 cells irradiated with 3.75 J/cm'2 after 72 hrs by MTT assay; type: functional, cell-based; conditions: MCF7, light or radiation study; in short: as §1
LoVo [10] = assay: Phototoxicity against human LoVo cells irradiated with 3.75 J/cm'2 after 72 hrs by MTT assay; type: functional, cell-based; conditions: light or radiation study; in short: as §1
Jurkat [11] = assay: Induction of apoptosis in human Jurkat cells assessed as induction of loss of membrane potential at 1 uM after 4 hrs post-irradiation with 20 J/cm'2 by flow cytometry; type: functional
In short: (§2)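 Irradiated Jurkat cells treated with compound were collected 2 and 4 h after irradiation and resuspended in HBSS containing JC-1. Green (FL1) and orange (FL2) fluorescence were read by flow cytometry, with at least 10,000 events per sample. Values are mean ± SD of at least three independent experiments.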

Jurkat [12] = assay: Induction of apoptosis in human Jurkat cells assessed as increase in mitochondrial ROS production at 2.5 uM after 6 hrs post-irradiation with 2.5 J/cm'2 by FACS analysis; type: functional
In short: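 Jurkat cells were collected 6 h after UV-A irradiation (2.5 J/cm²) with the compound and resuspended in HBSS with hydroethidine 2.5 µM or DCFDA 5 µM. They were incubated at 37 °C for 15 or 30 min. Flow cytometry used 488 nm excitation, with emission at 620 nm (HE) or 530 nm (DCF), acquiring ≥10,000 events. Values are means ± SD of three independent experiments.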

Jurkat [13] = assay: Cell cycle arrest in human Jurkat cells assessed as accumulation in S phase at 1 uM irradiated with 20 J/cm'2 after 24 hrs by flow cytometry; type: functional
In short: (§3)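 Exponentially growing Jurkat cells (5 × 10⁵) were irradiated with compound present. Drug was removed, and cells were kept 24 h in RPMI-1640, fixed in ice-cold 70% ethanol, and treated overnight with RNAse (10 KU/mL) in PBS. Cells were stained with propidium iodide and run on a flow cytometer, with DNA content reported as the fraction of cells in each cycle phase.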

Jurkat [14] = assay: Induction of lipid peroxidation in human Jurkat cells irradiated with 2.5 J/cm'2 assessed as increase in malondialdehyde production after 24 hrs by TBARS assay relative to untreated control; type: functional, cell-based
In short: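 Jurkat cells (500,000) were irradiated (2.5 J/cm²) with compound present and incubated 24 h. Supernatant was kept with BHT, and cells were lysed in 1% SDS, with protein measured by the Peterson method. Malondialdehyde was measured by thiobarbituric acid reaction (fluorescence, 553 nm) against a 1,1,3,3-tetraethoxypropane standard curve. Results are given as nmol TBARS normalized to protein.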

Jurkat [15] = assay: Induction of apoptosis in human Jurkat cells assessed as lysosomal dysfunction at 1 uM after 2 hrs post-irradiation with 2.5 J/cm'2 using acridine orange dye by flow cytometry; type: functional
In short: (§4)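 Jurkat cells were irradiated (2.5 J/cm²) with compound present and collected at 2 and 4 h. They were resuspended in RPMI-1640 containing acridine orange, and the percentage of red-fluorescent cells (intact lysosomes) was scored by flow cytometry. Values are mean ± SD of at least three independent experiments.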

Jurkat [16] = assay: Cell cycle arrest in human Jurkat cells assessed as accumulation in subG1 phase at 1 uM irradiated with 20 J/cm'2 after 24 hrs by flow cytometry; type: functional; in short: as §3
Nucleic Acid = assay: Binding affinity to salmon testes DNA assessed as intercalation by linear dichroism experiment; type: nucleic-acid assay; conditions: Salmonidae
In short: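 Salmon testes DNA was mixed with compound at [Drug]/[DNA] ratios of 0, 0.02 and 0.04 in 10 mM phosphate buffer, pH 7.2. Samples were oriented in a rotating cylindrical flow cuvette (0.14 cm path, 800 rpm), and linear dichroism spectra were recorded over roughly 250–450 nm.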

Jurkat [17] = assay: Induction of apoptosis in human Jurkat cells assessed as induction of loss of membrane potential at 1 uM after 2 hrs post-irradiation with 20 J/cm'2 using JC1 staining by FACS; type: functional; in short: as §2
Jurkat [18] = assay: Induction of apoptosis in human Jurkat cells assessed as lysosomal dysfunction at 1 uM after 4 hrs post-irradiation with 2.5 J/cm'2 using acridine orange dye by flow cytometry; type: functional; in short: as §4
Jurkat [19] = assay: Cell cycle arrest in human Jurkat cells assessed as accumulation in G1 phase at 1 uM irradiated with 25 J/cm'2 after 24 hrs by flow cytometry
Jurkat [20] = assay: Induction of apoptosis in human Jurkat cells assessed as induction of loss of membrane potential at 1 uM after 2 hrs post-irradiation with 20 J/cm'2 by flow cytometry; type: functional; in short: as §2
Jurkat [21] = assay: Cell cycle arrest in human Jurkat cells assessed as accumulation in G2/M phase at 1 uM irradiated with 25 J/cm'2 after 24 hrs by flow cytometry
Jurkat [22] = assay: Induction of apoptosis in human Jurkat cells assessed as induction of loss of membrane potential at 1 uM after 4 hrs post irradiation with 20 J/cm'2 using JC1 staining by FACS; type: functional; in short: as §2
Jurkat [23] = assay: Induction of apoptosis in human Jurkat cells assessed as phosphatidylserine esposure after 2 hrs using annexin-V FITC and PI staining by flow cytometry; type: functional, cell-based
In short: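 Jurkat cells (100,000) were irradiated (2.5 J/cm²) with compound present and centrifuged 30 min, 1 h or 2 h later. They were stained with Annexin V-FITC/PI for 15 min in the dark, and FITC (FL1) and PI (FL3) were read by flow cytometry, with at least 10,000 events. Cells were classed as intact, early apoptotic, late apoptotic/necrotic or necrotic. Values are the mean of three experiments.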

Jurkat [24] = assay: Induction of apoptosis in human Jurkat cells assessed as increase in mitochondrial ROS production at 1 uM after 6 hrs post-irradiation with 2.5 J/cm'2 by FACS analysis; type: functional
In short: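 Jurkat cells were irradiated (2.5 J/cm²) with compound present and collected 6 h later. They were resuspended in HBSS with hydroethidine and DCFDA (2.5 and 5, respectively) and held at 37 °C for 15 or 30 min. Flow cytometry used 488 nm excitation, reading 620 nm for HE and 530 nm for DCF, with at least 10,000 events. Values are mean ± SD, three independent experiments.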

Structure (SMILES) | IC50 (Jurkat [1]) | IC50 (Jurkat [2]) | IC50 (MCF7 [3]) | IC50 (K562 [4]) | IC50 (LoVo [5]) | IC50 [6] | IC50 (K562 [7]) | IC50 [8] | IC50 (MCF7 [9]) | IC50 (LoVo [10]) | further results
Cn1ccc2c1-c1[nH]c(=O)c(S(=O)(=O)c3ccccc3)cc1CC2 | > 20000 nM | > 20000 nM | > 20000 nM | > 20000 nM | > 20000 nM | > 20000 nM | > 20000 nM | > 20000 nM | > 20000 nM | > 20000 nM | 
COc1ccc(Cn2ccc3c2-c2[nH]c(=O)c(S(=O)(=O)c4ccccc4)cc2CC3)cc1 | 1600 nM | 1200 nM | 4200 nM | 3100 nM | 2800 nM | 4300 nM | 2500 nM | 2700 nM | 1800 nM | 2000 nM | 
CCOC(=O)c1cc2c([nH]1)-c1[nH]c(=O)c(S(=O)(=O)c3ccccc3)cc1CC2 | 3500 nM | 2500 nM | 6100 nM | 6100 nM | 5500 nM | 9300 nM | 5300 nM | 7200 nM | 4300 nM | 4600 nM | 
Cc1ccc(Cn2ccc3c2-c2[nH]c(=O)c(S(=O)(=O)c4ccccc4)cc2CC3)cc1 | 1600 nM | 1200 nM | 3800 nM | 2700 nM | 2700 nM | 3300 nM | 2400 nM | 2600 nM | 2400 nM | 2300 nM | 
N#Cc1cc2c([nH]c1=O)-c1c(ccn1S(=O)(=O)c1ccccc1)CC2 | > 20000 nM | > 20000 nM | > 20000 nM | > 20000 nM | > 20000 nM | > 20000 nM | > 20000 nM | > 20000 nM | > 20000 nM | > 20000 nM | 
O=c1[nH]c2c(cc1S(=O)(=O)c1ccccc1)CCc1ccn(Cc3ccccc3)c1-2 | 1300 nM | 1100 nM | 4000 nM | 4800 nM | 2600 nM | 7500 nM | 3300 nM | 5500 nM | 1700 nM | 2200 nM | 
CCOC(=O)c1cc2c(n1Cc1ccc(OC)cc1)-c1[nH]c(=O)c(S(=O)(=O)c3ccccc3)cc1CC2 | 800 nM | 700 nM | 1600 nM | 1000 nM | 1100 nM | 1900 nM | 900 nM | 1600 nM | 1300 nM | 1000 nM | Activity (Jurkat [11]): 47.07%; Activity (Jurkat [12]): Active; Activity (Jurkat [13]): 6.1%; Activity (Jurkat [14]): Dose-dependent effect; Activity (Jurkat [15]): 58.5%; Activity (Jurkat [16]): 74.7%; Activity (Nucleic Acid): inactive; Activity (Jurkat [17]): 55.57%; Activity (Jurkat [18]): 63.16%; Activity (Jurkat [19]): 12.6%; Activity (Jurkat [20]): 44.43%; Activity (Jurkat [21]): 6.6%; Activity (Jurkat [22]): 25.86%; Activity (Jurkat [23]): Active; Activity (Jurkat [24]): 79.08%
O=c1[nH]c2c(cc1S(=O)(=O)c1ccccc1)CCc1ccn(-c3ccccc3)c1-2 | > 20000 nM | > 20000 nM | > 20000 nM | > 20000 nM | > 20000 nM | > 20000 nM | > 20000 nM | > 20000 nM | > 20000 nM | > 20000 nM | 
O=c1[nH]c2c(cc1S(=O)(=O)c1ccccc1)CCc1cc[nH]c1-2 | > 20000 nM | > 20000 nM | > 20000 nM | > 20000 nM | > 20000 nM | > 20000 nM | > 20000 nM | > 20000 nM | > 20000 nM | > 20000 nM | 
CCOC(=O)c1cc2c(n1Cc1ccc(C)cc1)-c1[nH]c(=O)c(S(=O)(=O)c3ccccc3)cc1CC2 | 1500 nM | 1200 nM | 1700 nM | 1300 nM | 1600 nM | 2700 nM | 1000 nM | 2200 nM | 1400 nM | 1000 nM | 
CCOC(=O)c1cc2c(n1Cc1ccccc1)-c1[nH]c(=O)c(S(=O)(=O)c3ccccc3)cc1CC2 | 800 nM | 600 nM | 900 nM | 900 nM | 900 nM | 1100 nM | 600 nM | 1000 nM | 800 nM | 800 nM | Activity (Jurkat [11]): 67.18%; Activity (Jurkat [12]): Active; Activity (Jurkat [13]): 8.2%; Activity (Jurkat [14]): Dose-dependent effect; Activity (Jurkat [15]): 29.76%; Activity (Jurkat [16]): 68.5%; Activity (Nucleic Acid): inactive; Activity (Jurkat [17]): 75.74%; Activity (Jurkat [18]): 55.82%; Activity (Jurkat [19]): 16.1%; Activity (Jurkat [20]): 24.26%; Activity (Jurkat [21]): 7.2%; Activity (Jurkat [22]): 32.82%; Activity (Jurkat [23]): Active; Activity (Jurkat [24]): 24.4%
O=c1[nH]c2c(cc1S(=O)(=O)c1ccccc1)CCc1ccn(S(=O)(=O)c3ccccc3)c1-2 | > 20000 nM | > 20000 nM | > 20000 nM | > 20000 nM | > 20000 nM | > 20000 nM | > 20000 nM | > 20000 nM | > 20000 nM | > 20000 nM | 
